Converted amounts (≈) assume the structure as drawn. “Also recorded” adds a separate entry of the source.
What was measured:
[1] = tested on: carrageenan-evoked thermal hyperalgesia; settings: cited from earlier work
[2] = cited from earlier work
[3] = Urinary excretion and renal clearance; assay type: in vivo, healthy men
How it was run: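 Samples were assayed by LC-MS/MS over 5–1000 ng/mL (LLOQ 5 ng/mL). Excreted amount = urine volume × concentration, % of dose = Ae/dose × 100, and renal clearance = Ae/AUC.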

[4] = QTcF interval; assay type: in vivo, healthy men
[5] = tested on: capsaicin-induced flare; test: Capsaicin-induced flare area and intensity in humans; assay type: in vivo, healthy men
How it was run: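 Part 2 was a double-blind, 3-way crossover of single oral test compound (10 or 50 mg) or placebo tablets after an overnight fast. Capsaicin cream (0.075% w/w) stayed on the forearm for 30 min. Laser Doppler scans were taken before and after, at predose, 4 h and 144 h postdose. Flare area counted pixels with flux above the 95th percentile (mean + 2 SD) of baseline. Intensity was taken as relative flux.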

[6] = Plasma pharmacokinetics after single oral dose; assay type: in vivo, healthy men; settings: for Tmax / half-life: male, human, plasma; for Tmax: Median tmax
How it was run: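 After a fast of at least 10 h, single oral tablets were given semirecumbent with 240 mL water (part 1: 1–225 mg; part 2: 10, 50 mg). Plasma was assayed by validated LC-MS/MS over 1–1000 ng/mL (LLOQ 1 ng/mL). Noncompartmental analysis used actual times. Cmax and tmax were taken by inspection, t1/2 = 0.693/λz, CL/F = dose/AUC∞, and Vz/F = D/(λz × AUC∞).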

[7] = tested on: heat-evoked pain; assay type: in vivo, healthy men
How it was run: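 In part 1 (single oral tablets, 1–225 mg, or placebo), heat pain detection and tolerance were measured with a 9 × 9 mm Peltier thermode on the volar forearm, to a 52 °C cutoff. Cold and von Frey mechanical pain thresholds were added in part 1b, with ratings on a 0–11 scale. Testing ran predose, 4 and 8 h, days 2, 4 and 6, and follow-up.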

[8] = tested on: naïve and UVB-sensitized skin; test: Sensory testing part 2 on naïve and UVB-sensitized skin; assay type: in vivo, healthy men
How it was run: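 In the part 2 crossover (oral 10 or 50 mg, or placebo), minimal erythema dose was first found with graded UVB on the lower back. Three times that dose was then given to the volar forearm. Warm detection, heat pain detection, heat pain tolerance, mechanical pain threshold and allodynia were tested on UVB-treated and naïve skin. Times were predose, 4, 8, 24, 72, 120 and 144 h, and follow-up, to a 52 °C maximum.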

[9] = Oral body temperature and Emax model vs plasma concentration; assay type: in vivo, healthy men; settings: for Mean maximum body temperature: part 2
How it was run: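 Oral temperature was recorded as a safety measure in healthy men after single oral tablet doses (part 1: 1–225 mg; part 2: 10, 50 mg, placebo). The maximum value was summarised per dose. An Emax model with baseline effect E0, Emax and EC50 related body temperature to plasma concentration of the test compound.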

[10] = target: human TRPV1 receptors; settings: cited from earlier work
[11] = tested on: capsaicin-induced flare; test: Block of topical capsaicin-induced flare in rats; assay type: in vivo, Sprague Dawley rats
[12] = part 1, vs plasma concentration

CC(C)(O)c1ccccc1-c1ccc2[nH]c(/C=C/c3ccc(C(F)(F)F)cc3)nc2c1 [JNJ-39439335, trans-2-(2-{2-[2-(4-Trifluoromethyl-phenyl)-vinyl]-1H-benzimidazol-5-yl}-phenyl)-propan-2-ol]
Near maximally effective plasma concentration at the ED80 ([1]; rat carrageenan model of inflammatory pain): 0.009 µg/mL | Carrageenan-evoked thermal hyperalgesia ([1]; rat): significantly attenuated | Safety margins in 4-week toxicology studies ([2]; rat and dog): acceptable safety margins | AUC24h at the no-observed-adverse-effect level dose ([2]; rat, most sensitive animal species): 10,700 ng·h·mL^−1 | Renal clearance ([3]; in vivo): negligible | Concentrations in urine ([3]; lower limit of quantification 5 ng/mL): below the quantification limit | Participants with increase in QTcF of >30 milliseconds or QTcF >450 milliseconds ([4]; either part of the study): No participant | Participants with QTcF interval shortening of >30 milliseconds vs baseline ([4]; part 1, 10 mg dose group): 2 n | Participants with QTcF interval shortening of >30 milliseconds vs baseline ([4]; part 1, 15 mg dose group): 3 n | Participants with QTcF interval shortening of >30 milliseconds vs baseline ([4]; part 1, 120 mg dose group): 2 n | Participants with QTcF interval shortening of >30 milliseconds vs baseline ([4]; part 1, 225 mg dose group): 2 n | Participants with QTcF interval shortening of >30 milliseconds vs baseline ([4]; part 1, all JNJ-39439335 doses): 9 participants | Participants with QTcF interval shortening of >30 milliseconds vs baseline ([4]; part 2, 50 mg): 4 participants | Plasma concentration giving maximum effect on flare area and flare intensity ([5]; 4-hour postdose): ≥ 90 ng/mL | Plasma concentration giving maximum effect on flare area and flare intensity ([5]; 144-hour postdose): > 5 ng/mL | Capsaicin-induced flare intensity and flare area ([5]; part 2, 10 and 50 mg, 4- and 144-hour postdose): dose-related reduction | Capsaicin-induced flare area and flare intensity ([5]; part 2, 50-mg dose, 144 hours postdose): complete blocking; also recorded: completely blocked | Dose proportionality of exposure (Cmax, AUC∞) ([6]; doses of 1 to 225 mg): less than dose-proportional increase in exposure | Tmax ([6]; oral, 50 mg, part 2, 10 and 50 mg, tablet, fasted): ~3 h | half-life ([6]; oral, Mean elimination half-life, part 1, doses of 1 to 225 mg): 29.9 to 85.9 h | Tmax ([6]; oral, across the dose range administered (discussion)): 2 to 4.5 h | Tmax ([6]; oral, part 1, doses of 1 to 225 mg, tablet, fasted): 2.02 to 4.44 h | half-life ([6]; po, Terminal phase half-life, single oral doses): 30 to 86 h | Heat pain detection threshold, heat pain tolerance, and heat pain latency ([7]; effect of treatment): clear, consistent dose-related increases | Mechanical pain detection threshold ([7]; healthy human participants (discussion)): no effect | Dose levels at which mean HPT increased from predose to postdose ([7]; part 1): ≥ 2 mg | Doses at which most participants reached the HPD cutoff temperature (52°C) ([7]; part 1): ≥ 30 mg | Cold pain detection threshold ([7]; part 1b, 15- to 225-mg dose range): No clear separation from placebo and no clear dose-related effect | Mean heat pain latency ([7]; part 1b, all dose levels tested (15 to 225 mg), predose to postdose): Increases in mean heat pain latency values | HPD threshold, HPT, and warm detection threshold ([8]; naïve and UVB-sensitized skin, 10 and 50 mg): dose-dependent increase | Mechanical pain detection threshold ([8]; naïve skin or UVB-sensitized skin): no clear treatment or dose-related effects | Plasma concentration at which most participants detected warmth before 52°C ([8]; warm detection threshold): < 200 ng/mL | EC50 ([9]; Homo sapiens, po, read-out: EC50, body temperature Emax model): 0.0327 µg/mL (≈ 0.0774 µM) | Participants with body temperature ≥39°C ([9]; part 1, 120-mg, approximately 11-hour postdose): 1 participant | E0, body temperature Emax model [9, 12]: 36.6 °C | Emax, body temperature Emax model [9, 12]: 37.6 °C | Mean maximum body temperature ([9]; 10 mg): 37.9 °C | Mean maximum body temperature ([9]; 50 mg): 38.0 °C | IC50 [10]: 4.7 nM | Capsaicin-induced flare ([11]; pretreatment 0.3–30 mg/kg, p.o.): blocked the capsaicin-induced flare in a dose-dependent fashion | Estimated plasma exposure associated with ED50 ([11]; rat, data not shown): 0.0676 ± 0.0449 µg/mL | Flare response induced by 1000 μg topical capsaicin ([11]; rat, single oral dose of 10 mg/kg): completely blocked
